pKi: −log10 of the molar value.
What was measured:
[1] = target: T1, Monoglyceride lipase (Rattus norvegicus) (UniProt Q8R431); assay: Activity of partially purified Sprague-Dawley rat MGL assessed as substrate hydrolysis
T1 sequence (whole entry): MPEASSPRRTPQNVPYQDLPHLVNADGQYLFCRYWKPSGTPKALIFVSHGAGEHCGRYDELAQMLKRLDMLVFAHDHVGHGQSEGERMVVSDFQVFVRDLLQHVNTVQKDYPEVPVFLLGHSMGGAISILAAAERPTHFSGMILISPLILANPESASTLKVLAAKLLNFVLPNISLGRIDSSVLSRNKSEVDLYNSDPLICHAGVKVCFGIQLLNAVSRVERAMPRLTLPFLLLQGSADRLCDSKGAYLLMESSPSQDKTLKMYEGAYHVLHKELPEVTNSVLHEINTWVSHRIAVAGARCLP

[2] = target: T2, Fatty-acid amide hydrolase 1 (Rattus norvegicus) (UniProt P97612); assay: Activity of partially purified Sprague-Dawley rat FAAH assessed as substrate hydrolysis
T2 sequence (whole entry): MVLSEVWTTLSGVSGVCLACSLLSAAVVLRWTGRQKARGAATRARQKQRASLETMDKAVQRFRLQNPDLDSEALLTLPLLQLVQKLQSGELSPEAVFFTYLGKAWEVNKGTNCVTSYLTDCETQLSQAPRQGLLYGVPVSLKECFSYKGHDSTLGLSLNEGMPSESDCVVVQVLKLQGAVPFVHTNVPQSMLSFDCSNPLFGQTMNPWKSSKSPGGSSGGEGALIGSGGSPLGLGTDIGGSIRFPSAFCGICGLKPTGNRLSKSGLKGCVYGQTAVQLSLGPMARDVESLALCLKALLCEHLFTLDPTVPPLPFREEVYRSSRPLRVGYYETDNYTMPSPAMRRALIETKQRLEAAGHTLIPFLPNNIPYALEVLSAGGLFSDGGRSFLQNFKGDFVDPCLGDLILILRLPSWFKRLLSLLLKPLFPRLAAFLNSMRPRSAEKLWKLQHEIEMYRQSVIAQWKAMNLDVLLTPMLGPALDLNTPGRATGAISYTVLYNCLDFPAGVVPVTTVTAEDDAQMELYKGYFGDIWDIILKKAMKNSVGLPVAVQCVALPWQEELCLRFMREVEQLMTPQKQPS

[3] = target: Cannabinoid receptor 2 (Mus musculus, UniProt P47936); assay: Displacement of [3H]CP-55940 from mouse spleen CB2 receptor; assay type: tissue-based
Sequence of Cannabinoid receptor 2 (P47936 whole entry): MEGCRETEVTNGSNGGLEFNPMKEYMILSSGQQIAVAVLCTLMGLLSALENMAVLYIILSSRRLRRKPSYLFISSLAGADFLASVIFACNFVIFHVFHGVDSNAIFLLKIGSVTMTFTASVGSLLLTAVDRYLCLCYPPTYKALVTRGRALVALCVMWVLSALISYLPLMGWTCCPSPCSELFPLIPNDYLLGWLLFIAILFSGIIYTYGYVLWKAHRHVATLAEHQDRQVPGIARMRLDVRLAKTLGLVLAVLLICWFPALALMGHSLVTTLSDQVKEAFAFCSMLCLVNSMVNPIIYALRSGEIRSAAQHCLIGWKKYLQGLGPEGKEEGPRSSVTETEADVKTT
In short: (§1)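 Competition-equilibrium binding against [3H]CP55940, using rat brain membranes for CB1 and mouse spleen membranes for CB2. Some CB1 runs used membranes pretreated with PMSF. IC50 came from nonlinear regression and Ki was calculated from IC50. Points were run in duplicate, with values from single experiments.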

[4] = target: Cannabinoid receptor 1 (Rattus norvegicus, UniProt P20272); assay: Displacement of [3H]CP-55940 from rat brain CB1 receptor
Sequence of Cannabinoid receptor 1 (P20272 whole entry): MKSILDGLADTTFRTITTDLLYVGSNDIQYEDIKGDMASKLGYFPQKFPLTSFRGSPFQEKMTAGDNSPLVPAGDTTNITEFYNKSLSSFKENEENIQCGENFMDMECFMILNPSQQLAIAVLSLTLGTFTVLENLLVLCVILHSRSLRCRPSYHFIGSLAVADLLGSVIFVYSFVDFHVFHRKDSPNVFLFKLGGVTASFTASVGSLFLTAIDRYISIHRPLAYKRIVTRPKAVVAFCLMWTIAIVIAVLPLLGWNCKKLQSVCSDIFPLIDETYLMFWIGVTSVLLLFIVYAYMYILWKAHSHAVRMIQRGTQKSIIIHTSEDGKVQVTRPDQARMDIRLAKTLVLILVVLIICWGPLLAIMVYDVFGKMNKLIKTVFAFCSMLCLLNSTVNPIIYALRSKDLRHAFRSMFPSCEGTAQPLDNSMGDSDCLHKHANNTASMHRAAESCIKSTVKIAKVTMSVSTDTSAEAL
In short: as §1

Structure (SMILES) | hydrolysis [1] | hydrolysis [2] | pKi [3] | pKi [4]
CCCCC/C=C\C/C=C\C/C=C\C/C=C\CCCC(=O)O[C@H]1[C@H](O)CCC[C@@H]1O | 19% | 78% | – | –
CCCCC/C=C\C/C=C\C/C=C\C/C=C\CCCC(=O)OC1C(=O)CCCC1O (racemic; form 1) [listing 1 of 2 here] | – | – | 6.39 | –
CCCCC/C=C\C/C=C\C/C=C\C/C=C\CCCC(=O)OC1C(O)CCCC1O (single isomer, unassigned; (+)) [listing 1 of 2 here] | 10% | 88% | – | –
CCCCC/C=C\C/C=C\C/C=C\C/C=C\CCCC(=O)OC1C(=O)CCCC1O (racemic; form 2) | 8% | 100% | – | –
CCCCC/C=C\C/C=C\C/C=C\C/C=C\CCCC(=O)O[C@@H]1[C@H](O)CCC[C@@H]1O | 2% | 2% | – | –
CCCCC/C=C\C/C=C\C/C=C\C/C=C\CCCC(=O)OC1C(=O)CCCC1O (racemic; form 1) [listing 2 of 2 here] | 48% | 91% | – | –
CCCCC/C=C\C/C=C\C/C=C\C/C=C\CCCC(=O)OC1C(O)CCCC1O (single isomer, unassigned; (+)) [listing 2 of 2 here] | – | – | 6.43 | 6.44
CCCCC/C=C\C/C=C\C/C=C\C/C=C\CCCC(=O)OC1C(O)CCCC1O (single isomer, unassigned; (-)) [listing 1 of 2 here] | – | – | 5.92 | 6.11
CCCCC/C=C\C/C=C\C/C=C\C/C=C\CCCC(=O)OC1C(O)CCCC1O (single isomer, unassigned; (-)) [listing 2 of 2 here] | 13% | 88% | – | –
CCCCC/C=C\C/C=C\C/C=C\C/C=C\CCCC(=O)OC1C(O)CCCC1O (racemic) | 1% | 100% | – | –
CCCCC/C=C\C/C=C\C/C=C\C/C=C\CCCC(=O)OC(CO)CO | 74% | 100% | – | –

From ChEMBL document CHEMBL1140454, “Conformationally constrained analogues of 2-arachidonoylglycerol” (Bioorg Med Chem Lett, 2007)
